Experimental data as given in PubChem BioAssay.
The source made the active and inactive calls.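 Rule for the calls, unless noted: active = visual image review flags a hit and inhibition of aggregation exceeds 20%; inconclusive = visual hit but inhibition at or below 20%; inactive = no hit on visual image review.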

Tests used:
[1] = inhibitors of TNFa-induced NFkB p65 translocation, primary screen, imaging, HUVEC, MLSMR starter and 10KST1 sets (AID 438;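 active = inhibition above 20% together with a positive visual image hit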;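 note: compound added about 3h40 before a 20 min TNFalpha stimulation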;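 for inhibition: signal is the nuclear over cytoplasmic p65 intensity ratio per well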); conditions: HUVEC TNFa-induced p65 nuclear translocation; cell count: measured here: nuclei count (cytotoxicity indicator), at 2.08 µM; inhibition: at 2 µM, stronger effect = higher value, 0% TNFa-plus-vehicle, 100% no-TNFa wells
[2] = reduction of polyQ htt aggregates in cells – imaging, exon1htt(103Q)mCFP cells, high-content imaging, primary screen (AID 483); conditions: exon1htt(103Q)mCFP cell line, aggregate imaging, at 2 µM; inhibition of aggregation: stronger effect = higher value; nuclei count: measured here: cell count, toxicity;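 note: compound exposure lasted 3 days before fixation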;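 for nuclei count: percent of the per-plate median nuclei count of sample wells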
[3] = endothelial E-selectin expression blockers – imaging, HUVEC, immunofluorescence, MLSMR starter and 10KST1 sets, primary screen (AID 487;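 active = visually confirmed hit in the image check and inhibition above 20%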;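 for inhibition: signal is fraction of cell area covered by stained E-selectin grains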;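 for nuclei count: 100% = median nuclei count of all wells on the same plate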); conditions: HUVEC TNFalpha-induced E-selectin immunofluorescence imaging, at 2 µM; inhibition: stronger effect = higher value; nuclei count: measured here: cell number, toxicity
[4] = target: Voltage-gated potassium channel subunit beta-2 (Rattus norvegicus) (UniProt P62483); assay: inhibitors of rat Kvbeta2 reductase activity – biochemical, NADPH fluorescence, primary screen (AID 622;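 active = fluorescence slope higher than the sample average by over 3 SD, cut at about -0.22 in these data, passing the limit was not always enough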;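 note: slope of raw intensity against log time taken from 70 to 1610 s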); conditions: recombinant KvBeta, 4-cyanobenzaldehyde reduction, at 10 µM, stronger effect = higher value
[5] = target: Voltage-gated potassium channel subunit beta-2 (Rattus norvegicus) (UniProt P62483); assay: enhancers of rat Kvbeta2 NADPH turnover – biochemical, NADPH fluorescence, primary screen (AID 623;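 active = NADPH fluorescence slope more negative than the mean of all samples by about 3 SD, 99.7% confidence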;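 note: fluorescence intensity change per second fitted from 20 to 320 s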); conditions: Recombinant KvBeta, NADPH fluorescence decrease slope, 10 min; at 10 µM; stronger effect = lower value
[6] = target: Muscarinic acetylcholine receptor M4 (Homo sapiens) (UniProt P08173); assay: M4-linked GIRK flux change, two-sided – cell-based, HEK293 M4/GIRK, thallium flux, BTC-AM, M4 allosteric agonist project, primary screen (AID 625;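 active = fluorescence slope after compound addition differing from the mean of all tested samples at 99.7% confidence, mostly higher but some lower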;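 note: thallium influx through GIRK channels coupled to M4 in HEK293 cells with BTC-AM dye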); conditions: at 10 µM, actives lie on both sides
Outline: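 Assay system: HEK293 cells with M4 receptor and GIRK channels / Controls: carbachol and DMSO controls / Schedule: 1 h dye loading, 2 min kinetic read / Technique: kinetic fluorescence with BTC-AM dye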

[7] = blockers of RIG-like receptor reporter activation – cell-based, Sendai virus stimulus, luciferase, 10K MLSCN set, TLR/RLR signaling modifier project, primary screen (AID 602276;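 active = inhibition at or above 50% at 10 µM; inactive = inhibition below 50%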;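 note: firefly luciferase from ISG56 promoter only with Renilla not read in this screen; 0% = Sendai virus plus DMSO and 100% = medium plus DMSO without virus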); conditions: HEK293 RL24 IRF3 luciferase reporter, at 10 µM, stronger effect = higher value
[8] = TLR3 IRF3 reporter activation blockers – cell-based, poly I:C stimulus, luciferase, 10K MLSCN set, primary screen (AID 602277;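 active = inhibition of the reporter signal at or above 50%; inactive = inhibition below 50%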); conditions: HEK293-TLR3 RL24 IRF3 luciferase reporter, at 10 µM, stronger effect = higher value

Sequence of Muscarinic acetylcholine receptor M4 (Homo sapiens) (P08173 whole entry, looked up): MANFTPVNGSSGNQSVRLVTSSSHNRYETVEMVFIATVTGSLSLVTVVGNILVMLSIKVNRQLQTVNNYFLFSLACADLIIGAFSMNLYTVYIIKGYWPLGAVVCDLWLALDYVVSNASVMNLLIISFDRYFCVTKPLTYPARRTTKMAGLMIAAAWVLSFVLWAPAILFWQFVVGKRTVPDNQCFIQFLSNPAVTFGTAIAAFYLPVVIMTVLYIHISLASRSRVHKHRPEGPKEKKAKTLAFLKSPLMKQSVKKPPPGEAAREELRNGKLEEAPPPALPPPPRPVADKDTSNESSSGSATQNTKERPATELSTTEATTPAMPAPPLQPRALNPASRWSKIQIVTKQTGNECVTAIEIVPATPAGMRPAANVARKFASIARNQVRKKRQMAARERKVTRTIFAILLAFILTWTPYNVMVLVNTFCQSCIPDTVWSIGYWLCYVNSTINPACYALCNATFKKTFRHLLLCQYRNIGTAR
Sequence of Voltage-gated potassium channel subunit beta-2 (Rattus norvegicus) (P62483 whole entry, looked up): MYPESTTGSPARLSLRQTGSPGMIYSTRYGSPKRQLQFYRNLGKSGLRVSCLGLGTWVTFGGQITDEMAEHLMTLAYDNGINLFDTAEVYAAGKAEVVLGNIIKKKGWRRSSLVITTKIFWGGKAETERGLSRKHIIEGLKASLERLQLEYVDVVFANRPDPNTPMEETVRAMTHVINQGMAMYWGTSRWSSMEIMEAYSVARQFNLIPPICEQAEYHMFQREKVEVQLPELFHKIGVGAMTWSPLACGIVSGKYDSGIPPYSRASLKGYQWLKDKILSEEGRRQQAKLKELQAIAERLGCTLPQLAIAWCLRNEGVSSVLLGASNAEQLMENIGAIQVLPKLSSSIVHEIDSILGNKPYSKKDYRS

| Compound | cell count [1] | inhibition [1] | inhibition of aggregation [2] | nuclei count [2] | inhibition [3] | nuclei count [3] | fluorescence slope [4] | NADPH fluorescence slope [5] | fluorescence slope [6] | inhibition [7] | inhibition [8] |
| --- | --- | --- | --- | --- | --- | --- | --- | --- | --- | --- | --- |
| CCSCCC(NC1=CC(=O)CC(C)(C)C1)C(=O)O (stereo not drawn) | 353 | 9.3% (inactive) | 13.5% (inactive) | 98% | -77.8% (inactive) | 94.9% | -0.566 (inactive) | -6.6e-05 (inactive) | 0.00496 (inactive) | -16.8% (inactive) | 98.7% (active) |
| O=C(Cn1ccc2ccccc2c1=O)NCCC(=O)NC1CCN(Cc2ccccc2)CC1 | 661 | -8.5% (inactive) | 2.9% (inactive) | 83.9% | -130% (inactive) | 129% | -0.486 (inactive) | -0.000203 (inactive) | 0.00456 (inactive) | -8.1% (inactive) | 0.132% (inactive) |
| COc1ccccc1C(O)P(=O)(OC(C)C)c1ccc(N(C)C)cc1 (stereo not drawn) | 665 | -3.9% (inactive) | 6.1% (inactive) | 122% | 0% (inactive) | 106% | -0.553 (inactive) | 2.2e-06 (inactive) | 0.00553 (inactive) | 7.42% (inactive) | 11% (inactive) |
| CCOC(=O)COc1ccc(S(=O)(=O)N2CCc3ccccc3C2)cc1 | 447 | 3.3% (inactive) | -59% (inactive) | 58.4% | -5.1% (inactive) | 96% | -0.555 (inactive) | -4.9e-05 (inactive) | 0.00522 (inactive) | 19.6% (inactive) | 23.3% (inactive) |
| O=C(Nc1ccc(CN2CCCCC2)cc1)c1ccc2c(c1)OCO2 | 438 | -12.8% (inactive) | 15.1% (inactive) | 102% | -0.6% (inactive) | 73.6% | -0.473 (inactive) | -1.5e-05 (inactive) | 0.00547 (inactive) | -5.51% (inactive) | -5.01% (inactive) |
| CC1=C(C#N)C(c2ccoc2)C(C(=O)OCc2ccccc2)=C(N)S1 (stereo not drawn) | 482 | 1% (inactive) | -13.3% (inactive) | 84.8% | -90% (inactive) | 102% | -0.524 (inactive) | -0.000129 (inactive) | 0.0045 (inactive) | 9.67% (inactive) | 11.7% (inactive) |
| Cc1ccc(Nc2cc(C)nc3nnnn23)cc1 | 415 | 0.6% (inactive) | 1.1% (inactive) | 100% | 29.5% (inactive) | 92.2% | -0.559 (inactive) | -6.9e-05 (inactive) | 0.00637 (inactive) | 7.18% (inactive) | 6.33% (inactive) |
| COC(=O)c1[nH]c(C)c(/C(O)=C2\C(=O)C(=O)N(CCN(C)C)C2c2ccccc2OC)c1C (stereo not drawn) | 472 | -8% (inactive) | 10.7% (inactive) | 106% | -33.4% (inactive) | 103% | -0.326 (inactive) | -1.8e-05 (inactive) | 0.00598 (inactive) | -8.53% (inactive) | 2.66% (inactive) |
| O=C(C1CCC1)N1CCc2cc(S(=O)(=O)Nc3ccc4c(c3)OCO4)ccc21 | 606 | 10.1% (inactive) | 18.8% (inactive) | 92% | 3.5% (inactive) | 137% | -0.391 (inactive) | -6.2e-05 (inactive) | 0.0066 (inactive) | 7.48% (inactive) | 13.6% (inactive) |
| O=C(O)c1ccccc1C(=O)Nc1ccccc1 | 476 | -6% (inactive) | -8.6% (inactive) | 82.7% | -88.4% (inactive) | 143% | -0.5 (inactive) | -0.000287 (inactive) | 0.00478 (inactive) | 5.22% (inactive) | 8.4% (inactive) |
| Cc1ccc(CCNC(=O)Cn2cccc2)cc1 | 349 | -4.8% (inactive) | -1.7% (inactive) | 105% | -38.9% (inactive) | 103% | -0.355 (inactive) | -5.5e-05 (inactive) | 0.00566 (inactive) | 12.9% (inactive) | -5.93% (inactive) |
| COc1ccccc1NC(=O)C(O)C(O)C(=O)Nc1ccccc1OC (stereo not drawn) | 350 | 8.6% (inactive) | 2.9% (inactive) | 84.5% | -101% (inactive) | 101% | -0.351 (inactive) | -4.1e-05 (inactive) | 0.00694 (inactive) | -7.84% (inactive) | -0.666% (inactive) |
| CCN(c1ccccc1)S(=O)(=O)c1ccc(F)cc1C | 207 | 4.7% (inactive) | -4.7% (inactive) | 66.7% | -11.8% (inactive) | 119% | -0.58 (inactive) | -2.3e-05 (inactive) | 0.00509 (inactive) | 12.3% (inactive) | 22.6% (inactive) |
| Cc1ccc(S(=O)(=O)NCC2CCC(C(=O)NCCCN3CCOCC3)CC2)cc1 (stereo not drawn) | 305 | 1.9% (inactive) | 26.8% (inactive) | 80.7% | -24.4% (inactive) | 112% | -0.564 (inactive) | -0.000104 (inactive) | 0.00513 (inactive) | 13% (inactive) | 22.2% (inactive) |
| Cc1ccc(S(=O)(=O)NCCCNC(=O)N2CCOCC2)cc1 | 769 | -4.3% (inactive) | 1.3% (inactive) | 104% | -103% (inactive) | 129% | -0.461 (inactive) | -4.9e-05 (inactive) | 0.00502 (inactive) | 17.8% (inactive) | 16.7% (inactive) |
| O=C(CCn1c(=O)sc2ccccc21)Nc1cccnc1 | 572 | -7.6% (inactive) | 20.2% (inactive) | 81.9% | -11.2% (inactive) | 110% | -0.443 (inactive) | 0.000131 (inactive) | 0.00603 (inactive) | 8.62% (inactive) | 10.8% (inactive) |
| Cc1ccc2[nH]c(=O)c(CN(CCc3ccccc3)Cc3nnnn3CC3CCCO3)cc2c1 (stereo not drawn) | 676 | -10.2% (inactive) | 0.9% (inactive) | 105% | 75.6% (active) | 112% | -0.498 (inactive) | -7e-06 (inactive) | 0.00636 (inactive) | -7.83% (inactive) | -6.03% (inactive) |
| COc1ccc(NC(=O)Cn2nnc(-c3ccccc3N)n2)cc1OC | 656 | -6.1% (inactive) | 19.9% (inactive) | 100% | -51.2% (inactive) | 121% | -0.595 (inactive) | 1e-05 (inactive) | 0.00531 (inactive) | 17.6% (inactive) | 14.6% (inactive) |
| COc1cc(NC(=O)c2cc(-n3cnnc3)ccc2Cl)cc(OC)c1 | 224 | -8.1% (inactive) | -12.2% (inactive) | 97.9% | -46.1% (inactive) | 95.5% | -0.479 (inactive) | -8.2e-05 (inactive) | 0.00479 (inactive) | 15.2% (inactive) | 17.9% (inactive) |
| COc1ccc(-c2nc(N3CCCC3)[nH]c(=O)c2C#N)cc1 | 373 | -48.5% (inactive) | -7.1% (inactive) | 107% | -50.2% (inactive) | 114% | -0.471 (inactive) | -1.8e-05 (inactive) | 0.0047 (inactive) | 18.9% (inactive) | 13% (inactive) |
| COc1ccccc1-n1nnnc1SCc1ccccc1 | 211 | -1.5% (inactive) | 6.5% (inactive) | 108% | -25.5% (inactive) | 92.6% | -0.51 (inactive) | -2.7e-05 (inactive) | 0.00333 (inactive) | 13% (inactive) | 16.5% (inactive) |
| O=C(CSc1nc2ccccc2n1CC(=O)N1CCCC1)Nc1nccs1 | 676 | 1% (inactive) | -9.6% (inactive) | 99.7% | -3.7% (inactive) | 131% | -0.484 (inactive) | -0.000183 (inactive) | 0.00508 (inactive) | 2.67% (inactive) | 14% (inactive) |
| CCc1nc2c(cnn2-c2ccc(Cl)cc2)c(=O)n1-c1ccc2c(c1)OCCO2 | 706 | -7.7% (inactive) | -5.1% (inactive) | 120% | -49.7% (inactive) | 122% | -0.543 (inactive) | -1.7e-05 (inactive) | 0.00631 (inactive) | 3.09% (inactive) | -2.86% (inactive) |
| COc1cc(NC(=O)Cc2cccs2)ccc1-n1cnnn1 | 299 | 0% (inactive) | -26.9% (inactive) | 100% | -50.9% (inactive) | 112% | -0.543 (inactive) | -3.6e-05 (inactive) | 0.00442 (inactive) | 18.4% (inactive) | 21.1% (inactive) |
| CN(CC(=O)Nc1ccccc1Cl)C(=O)COC(=O)CNC(=O)c1ccc(Br)o1 | 436 | -13.1% (inactive) | -3.1% (inactive) | 115% | -13.8% (inactive) | 107% | -0.607 (inactive) | 2.6e-05 (inactive) | 0.00546 (inactive) | 15.4% (inactive) | 30.4% (inactive) |
| COc1ccc(N(CC(=O)N2c3ccccc3CC2C)S(=O)(=O)c2c(C)noc2C)cc1 (stereo not drawn) | 539 | -5.8% (inactive) | -18.3% (inactive) | 118% | -62.5% (inactive) | 116% | -0.395 (inactive) | 9.4e-05 (inactive) | 0.00594 (inactive) | 14.5% (inactive) | 30.9% (inactive) |
| COc1ccc(Cl)cc1NC(=O)COc1cccc(-n2cnnn2)c1 | 371 | 1.2% (inactive) | 5.6% (inactive) | 102% | 10.9% (inactive) | 112% | -0.528 (inactive) | -1.9e-05 (inactive) | 0.00451 (inactive) | 6.87% (inactive) | -12.1% (inactive) |
| CCSc1nnc(NC(=O)CSc2ncccn2)s1 | 278 | 0.5% (inactive) | -3% (inactive) | 105% | -42.2% (inactive) | 111% | -0.529 (inactive) | -4.9e-05 (inactive) | 0.00524 (inactive) | -9.35% (inactive) | 4% (inactive) |
